Source: PubChem BioAssay (several laboratories)
HePTP inh: blocks human HePTP tyrosine phosphatase; hit rate 0.64% among 110,000; recombinant HePTP phosphatase activity, OD absorbance; P35236; inhibition, % at 20 µM; in the data active means inhibition above about 50%;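 further: plate controls were vehicle for no effect and reference inhibitor for full effect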
Target sequence (P35236 whole entry, looked up): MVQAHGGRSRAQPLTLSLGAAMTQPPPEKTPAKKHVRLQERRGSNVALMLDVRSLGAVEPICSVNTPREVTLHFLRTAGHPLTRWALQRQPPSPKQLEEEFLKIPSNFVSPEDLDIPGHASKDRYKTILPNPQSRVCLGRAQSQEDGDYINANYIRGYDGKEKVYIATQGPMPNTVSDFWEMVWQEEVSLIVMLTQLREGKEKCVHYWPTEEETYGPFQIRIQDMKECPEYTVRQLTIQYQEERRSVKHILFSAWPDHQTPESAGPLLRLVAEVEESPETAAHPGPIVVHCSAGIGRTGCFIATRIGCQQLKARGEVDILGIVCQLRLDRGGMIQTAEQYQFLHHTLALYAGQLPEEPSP
AP complement: alternative pathway complement inhibition, orthogonal assay | hit rate 0.08% among 62,000 | Human serum alternative complement pathway, LPS-coated ELISA, C3 deposition; tested in compound mixtures | inhibition, % at 5 µM;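 active means inhibition above 30% in each of the two pooled mixtures holding the compound, so the lower value exceeds 30%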;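 further: 0% = serum in Mg-EGTA without compound and 100% = EDTA serum blank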
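Assay system: human serum alternative complement pathway, C3 deposition on LPS-coated wells; Dosing: 5 µM per compound in ten-compound mixtures; Detection: Anti-C3 ELISA, OD 450 nm; Buffer or medium: Mg2+-EGTA GVB++ buffer containing human serum at 1:15 dilution; Timing: 1 h at 37 °C; Replication: two different pools per compound.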
Ecoli tolC: growth inhibitors of E. coli BW25113 tolC mutant. OD615. growth inhibition, % at 10 µM (by protocol). hit rate 2.2% among 65,000. AID 573;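 active means growth inhibition at or above a cutoff equal to the mean over every tested compound plus 3 SD, cut at about 60% in these data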;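 further: growth measured after 20 h incubation at 37 °C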
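Test system: E. coli BW25113 ΔtolC::kan bacteria | Medium: Kanamycin-containing LB broth (50 µg/mL) | Dosing: One dose of 10 µM final | Times: 20 h incubation with compound, 37 °C | Detection: Optical density read at 615 nm | Read-out basis: Percent growth inhibition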
PLAP act: activators of human placental alkaline phosphatase; P05187; purified PLAP enzyme, luminescent substrate read-out; hits give high values; activation fold at 20 µM; hit rate 1.2% among 96,000; AID 696; in the data active means activation fold above about 2
E coli WT exp: E. coli BW25113 growth inhibition, expanded screen; growth inhibition, % at 100 µM; hit rate 0.15% among 98,000; OD600 absorbance; AID 710;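 active means growth inhibition above about 50% at one test dose, limit read from the data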;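 further: growth measured after 20 h incubation at 37 °C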
Starred values were filed as active, the others as inactive; nt = no result given; ! = not active in a repeat. A selection: hits, their analogues and other compounds. The true share with any hit is near 2.3%.

SMILES	HePTP inh	AP complement	Ecoli tolC	PLAP act	E coli WT exp
COC(=O)/C=C(\C)NC(=O)c1ccc(F)cc1	nt	nt	nt	1.1	7.0
CCc1cccc(NC(=O)c2cccc(F)c2)c1	-0.4	nt	nt	nt	nt
O=C(Nc1cccnc1)Nc1ccc(F)c(Cl)c1	-0.8	-11.5	48.8	1	61.0*
CCN1CCN(c2ncnc3c2cnn3-c2ccccc2)CC1	-0.5	26.8	-3.4	1.5	3.0
Cc1cc(C)n(-c2nc(NC(C)(C)C)nc(NC(C)(C)C)n2)n1	-5.2	7.3	20.6	1	-8.0
CCOc1ccc(-c2n[nH]c(C)c2-c2ccccc2OC)c(O)c1	4.0	4.8	35.4	1.1	-3.0
COCC(C)n1c(C)cc(C(=O)COc2ccc(S(=O)(=O)N3CCOCC3)cc2Cl)c1C (centres undefined)	6.2	13.0	5.8	2*	0.0
Cc1cc(C)nc(N(C#N)Cc2ccccc2)n1	5.7	10.1	16.0	1.1	2.0
Cc1cc(C)c2cc(CN(CC3CCCO3)S(=O)(=O)c3ccc4c(c3)OCCO4)c(=O)[nH]c2c1 (centres undefined)	2.2	6.7	66.6*	1.6	-4.0
COc1ccc(CCNC(=O)c2ccncc2)cc1OC	9.2	4.4	0.9	1.2	-11.0
CCOC(=O)c1ccc(N2C(=O)c3n[nH]c(C)c3C2c2ccccn2)cc1 (centres undefined)	7.5	13.2	5.5	2.5*	8.0
CCOC(=O)CSC1=C(C#N)C(c2ccccc2OCC)C(C(=O)OCC)C(=O)N1 (centres undefined)	5.0	11.8	17.9	1.7	5.0
C=CCN1C(=O)C(CC(=O)O)SC1=Nc1c(C)n(C)n(-c2ccccc2)c1=O (centres undefined)	3.5	-2.7	-8.6	1.3	-5.0
CCCc1nc(SCc2cccnc2)c2c(=O)n(C)c(=O)n(C)c2n1	5.1	16.2	32.9	1.4	-6.0
O=C(Nc1ccc(-c2nc3ccccc3[nH]2)cc1)c1ccccc1	7.7	nt	nt	nt	nt
CC(NC(=O)/C(C#N)=C/c1cn[nH]c1-c1ccccc1)c1ccccc1 (centres undefined)	nt	nt	nt	1.8	2.0
CC(=O)N1CCC2(CC1)C(C#N)=C(N)Oc1n[nH]c(CSc3ccc(C)cc3)c12	4.0	5.7	16.6	2*	5.0
Cc1cc(NC(=O)c2cc(-c3cccnc3)nc3c(C)c(C)ccc23)no1	-7.1	-7.0	55.2	1.1	-1.0
O=C(O)c1ccc(-c2ccc(/C=C3\SC(=S)N(c4ccc([N+](=O)[O-])cc4)C3=O)o2)cc1	102.6*	nt	nt	nt	nt
c1ccc(CN(Cc2ccco2)C(c2ccncc2)c2nnnn2C2CCCC2)cc1 (centres undefined)	9.8	12.1	63.6*	1.3	-6.0
O=C(CC(=O)Nc1cccc(C(F)(F)F)c1)Nc1cccc(C(F)(F)F)c1	98.8*	nt	nt	nt	nt
O=C(Nc1cccc2cccnc12)c1ccc(Br)o1	20.4	5.7	92.5*	1.1	7.0
CCn1c(N)c(C(=O)NCC2CCCO2)sc1=S (centres undefined)	15.1	7.7	-9.0	1	-2.0
COC(=O)C1=C(C)N(C)C(C)=C(C(=O)OC)C1c1ccc(F)c(Br)c1	2.1	5.2	73.5*	0.9	6.0
COC(=O)c1cc(NC(=O)c2cc3ccccc3oc2=O)cc(C(=O)OC)c1	-22.0	nt	nt	nt	nt
SMILES	HePTP inh	AP complement	Ecoli tolC	PLAP act	E coli WT exp
CCOC(=O)c1sc2c(c1C)C(c1cccs1)C1=C(CCCC1=O)N2 (centres undefined)	0.2	3.1	80.0*	1	-7.0
C#CCn1cc(/C=C2\C(=O)NC(=O)N(c3ccc(C)cc3)C2=O)c2ccccc21	85.4*	nt	nt	nt	nt
Cc1ccc(-n2c(C)cc(C(=O)COC(=O)c3c(C)noc3C)c2C)cc1	7.6	2.6	82.4*	1	-9.0
CCCCCCCCn1c(-c2nonc2NC(C)=O)nc2ccccc21	4.6	nt	nt	nt	nt
COc1ccc(OC)c(-c2cc(C(=O)N3CCN(c4ccccc4)CC3)no2)c1	8.8	10.3	10.0	1.5	-19.0
CCOC(=O)c1c(NC(=O)CN(CC)CC)sc2c1CCN(C(=O)OCC)C2	-0.8	10.9	18.0	1.7	1.0
COCCOC(=O)c1ccc(NC(=O)COc2ccc(Br)cc2)cc1	4.2	nt	nt	nt	nt
Cc1cc(C)nc(Nc2ncc(O)n2-c2ccc(C)c(C)c2)n1	nt	nt	nt	2.6*	8.0
Cc1ccc(C23CC4CC(CC(C(=O)Nc5cccc(C(=O)O)c5)(C4)C2)C3)cc1	2.5	nt	nt	nt	nt
O=c1oc2c3c4c(cc2c(C(F)(F)F)c1CCN1CCOCC1)CCCN4CCC3	3.7	nt	15.9	1.3	-2.0
CCCCSC1=C(C#N)C(c2ccccc2C)C(C(=O)OCC)C(=O)N1 (centres undefined)	5.1	6.0	71.4*	0.8	-7.0
O=C(NC1(C(F)(F)F)NC(=O)N(Cc2ccccc2)C1=O)c1cccnc1 (centres undefined)	nt	nt	nt	1.1	10.0
Cc1cc(N/C=C/C(=O)c2cccc3ccccc23)no1	-3.7	nt	15.6	0.9	-5.0
CC(C)N(Cc1nc(-c2ccccc2)no1)C(=O)c1ccc(Cl)cc1	1.0	8.2	68.2*	1.5	-5.0
O=C(Nc1cccc(-c2cn3ccccc3n2)c1)c1cccc(Br)c1	17.9	nt	nt	nt	nt
CCN=C(NCC)SC1CC(=O)N(C)C1=O (centres undefined)	9.8	nt	nt	nt	nt
CCCOc1ccccc1C1CC(=O)Nc2cc3c(cc21)OCCO3 (centres undefined)	7.3	11.9	84.8*	nt	-7.0
CCNc1nc(NC(C)C)nc(OCCNS(=O)(=O)c2cc(C)ccc2C)n1	0.0	31.9*	24.6	1	6.0
O=C(c1ccc([N+](=O)[O-])cc1)n1c2c(c3ccccc31)CCCC2	103.6*	nt	nt	nt	nt
Cc1ccc(Nc2c3c(nc4ncnn24)CCC3)cc1	5.8	8.0	1.6	1.2	-1.0
O=C(Nc1cccc(Cl)c1)c1cccc(NC(=S)Nc2ccc(F)cc2)c1	103.9*	nt	nt	nt	nt
CCNC(=S)NNC(=O)c1cc(-c2cccc(OCC)c2)nc2ccccc12	nt	nt	nt	2.7*	4.0
COc1cc(C2SCC(=O)N2CCc2ccc(OC)c(OC)c2)ccc1O (centres undefined)	-12.4	nt	nt	nt	nt
CCONC(=NCc1ccccc1)c1nonc1N	6.5	nt	nt	nt	nt
CCc1c(O)nc(SCc2ccccc2)n(C(C)CC)c1=O (centres undefined)	5.7	-1.4	70.1*	0.9	8.0
SMILES	HePTP inh	AP complement	Ecoli tolC	PLAP act	E coli WT exp
C=CCN1C(=O)/C(=C\c2ccc(-c3ccc(Br)cc3)o2)C(=O)NC1=S	100.4*	nt	nt	nt	nt
CCn1c(N2CCN(C(=O)C34CC5CC(CC(C5)C3)C4)CC2)nc2ccccc21	5.5	18.2	64.7*	1.5	-2.0
Clc1ccc(OCCN2CCN(c3ncnc4sccc34)CC2)cc1	6.2	10.9	94.5*	1.7	5.0
CCC(CC)C1C(C#N)=C(N)Oc2n[nH]c(C)c21 (centres undefined)	16.0	1.8	6.0	2.1*	9.0
CCCC(=O)c1ccc(N2CCN(C(=O)CCC)CC2)c(F)c1	7.6	nt	nt	nt	nt
O=C(CSc1nc(O)c(C2CCCCC2)c(=O)[nH]1)Nc1ccc(Cl)cc1	6.4	9.6	61.6*	1.1	1.0
